The subject of data set [1] is C. albicans hyphae. In words: Propidium iodide membrane permeabilization of C. albicans hyphae. In kind it is cell-based, Candida albicans. The method in brief: (§1)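 C. albicans yeast and hyphae were exposed to FITC-tagged test peptide and stained with propidium iodide to read membrane permeabilization. Exposure was in standard antimicrobial peptide assay buffer, in the preferred growth medium (YPD for yeast, RPMI for hyphae), or in buffer plus 2.5% w/v porcine mucus. For hyphae, the assay was repeated with sodium sulfate added as an anionic charge quencher.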

The test system of data set [2] is C. albicans hyphae. In words: C. albicans hyphal respiration. In kind it is cell-based, Candida albicans. As to conditions: XTT assay; increasing concentrations, with or without 2.5% w/v mucin. The method in brief:
(§2)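 C. albicans hyphae were grown in RPMI. They were exposed to the test peptide with or without 2.5% w/v porcine […], alongside scrambled-peptide and magainin-2 controls. Read-outs were respiration by XTT tetrazolium assay, dry weight, biofilm adherence and CFUs. Each assay was run in duplicate, three times.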
In general terms: Formazan colour is commonly taken as a measure of viable cells.

Data set [3] concerns C. albicans hyphae. Nature of the data set: C. albicans hyphal growth. In kind it is cell-based, Candida albicans. The method in brief:
as §2

For data set [4], the system named is C. albicans yeast. In words: Propidium iodide membrane permeabilization of C. albicans yeast. Particulars: 30 μM peptide. In kind it is cell-based, Candida albicans. In outline:
as §1

Data set [5] concerns representative Gram-positive and -negative bacteria. Nature of the data set: Antimicrobial activity against bacteria. In kind it is cell-based. Particulars: CFUs and O.D. normalized to 0 μM PYY. In outline:
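Gram-positive and Gram-negative bacteria were exposed to a range of test peptide concentrations, with or without mucus, and compared with a magainin-2 reference peptide. Surviving CFUs were normalised to 0 μM peptide, and O.D. growth to wells with 0 μM peptide. Each assay was run in duplicate, three times, and analysed by ANOVA.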

For data set [6], the system named is C. albicans yeast. Nature of the data set: C. albicans yeast survival. In kind it is cell-based, Candida albicans. Particulars: increasing concentrations, media with or without 2.5% w/v mucin; CFU and O.D. In outline: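 C. albicans yeast were grown in YPD. They were exposed to the test peptide with or without 2.5% w/v porcine […], alongside scrambled-peptide and magainin-2 controls. Survival was read as CFUs and growth as optical density. Each assay was run in duplicate, three times.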

Data set [7] is described as follows: Mucus vs. aqueous partitioning in vitro across 10 kDa MWCO filter. In kind it is physicochemical. As to conditions: 10 kDa MWCO filter separating mucus and aqueous wells. The method in brief:
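Test peptide was added to either the mucus well or the aqueous well of a pair separated by a 10 kDa MWCO filter. Experiments were run in triplicate and repeated three times, with a t-test for comparison.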

Data set [8] deals with C. albicans hyphae on Caco-2 cells. In words: C. albicans hyphae-GFP attachment to Caco-2 cells. In kind it is cell-based, Candida albicans. Particulars: 20 μM peptide, 6 hours, confluent Caco-2, vs vehicle.

For the substance “PYY3–36: circulating endocrine form, formed by removal of two N-terminal amino acids by DPP-IV [reference compound]”, the “Permeabilization / disruption of hyphae (PI), in words” value in the data set on C. albicans hyphae [1] (propidium iodide, compared with PYY1–36 (native L-isoform)) is listed as “Less pronounced permeabilization”. Moreover, the “Effect on hyphal respiration” value in the data set with C. albicans hyphae [2] is “less activity”. The Effect on biofilm result with C. albicans hyphae [3] (biofilm adherence) is given as “No differences”.

“PYY1–36: unmodified, full length peptide YY expressed by Paneth cells”: the “Concentration at which permeabilization of hyphae was observed (PI)” value in the data set on C. albicans hyphae [1] (hyphae induced in presence of 2.5% w/v porcine mucin, propidium iodide) was 30 µM. Further, the “Peptide-induced permeability (PI) in presence of sodium sulfate” value with C. albicans hyphae [1] (sodium sulfate as anionic quencher of cationic charge) is listed as “reduced”. Besides, the “Permeabilization of yeast (PI)” value in the data set with C. albicans yeast [4] is “unaffected”. The “Antimicrobial activity against Gram-positive and -negative bacteria” value in data set [5] is “less activity compared with more effective magainin-2”. For the same substance, in the data set with C. albicans yeast [6], the “Effect on yeast numbers or density” value is recorded as “did not affect”. The “Effect on hyphal respiration” value in the data set with C. albicans hyphae [2] is recorded as “decrease in hyphal respiration”. Also, in the data set on C. albicans hyphae [3] (2.5% w/v mucin present), the “Shape of dose-response in biofilm and colony forming units” value is “sigmoidal dose-response curve”. The “Concentration of peak effect (biphasic dose-response)” value in the data set on C. albicans hyphae [3] (aqueous (RPMI) buffer) was ~ 30 μM. The “Concentration of loss of activity (biphasic dose-response)” value in the data set on C. albicans hyphae [3] (aqueous (RPMI) buffer, attributed to self-aggregation) came to 100 µM. Further, in the data set with C. albicans hyphae [3] (aqueous conditions, biofilm adherence), the “Concentration at which biofilm formation was significantly reduced” value was 20 to 50 µM. Further, in the data set with C. albicans hyphae [3] (aqueous conditions, dry weight), the “Concentration at which hyphal growth was significantly reduced” value was in the range of 20 to 50 µM. In data set [7], the “Partitioning between mucus and aqueous compartments” value is recorded as “preferentially partitions into mucus”. Moreover, the “Numbers of hyphae attached to Caco-2 cells” value in data set [8] is on record as “significantly reduced”.

For the substance “PYY1–36 - fluorescein isothiocyanate (FITC) tagged peptide: FITC tagged PYY1–36”, the “Co-localization of tagged peptide with PI signal” value in the data set with C. albicans hyphae [1] (FITC-tagged peptide, fluorescence microscopy) is “co-localized with the PI signal within hyphae”.

As to magainin-2 [reference compound], the “Antimicrobial activity against Gram-positive and -negative bacteria” value in data set [5] was “more effective”.

For the origin of these results see PMC10876062 (Science (New York, N.Y.), 2023).
